39 molecules from PubChem BioAssay can be followed below.

Molecules are shown by their SMILES. Calls of active or inactive are those of the source.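 Rule for the calls, unless noted: active = potentiation averaged over duplicate wells exceeding buffer-only control mean by more than 3 SD; inactive = the rest.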

System in the first test: not listed separately
Kind of test: thallium flux activation in parental CHO cells, counter-screen for KCNQ1 potentiator project (AID 493006;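 active = duplicate-averaged activation above buffer control mean plus 5 SD of those controls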;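 for activation: fluorescence ratio of max minus min over baseline after K+ and Tl+ depolarization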). The settings on record: parental CHO-K1 cells, FluxOR thallium flux, at 10 µM; hits give high values. In outline: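 Material: parental CHO-K1 cells, FluxOR dye-loaded; Also added: Potassium/thallium depolarization pulse; Schedule: overnight 37 °C plating, 90 min dye, 20 min dark compound; Signal: kinetic FluxOR fluorescence, 10 s baseline, 110 s after stimulus.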
A general note: The purpose of a counterscreen is to sort out artefacts and off-target activity.
For the molecule `Cc1sc(N/N=C/c2ccco2)nc1-c1ccccc1`, the result was inactive.

As for `COc1ccc(CN(C)C(=O)c2cccc(NS(=O)(=O)c3ccccc3)c2)cc1F`, the result was inactive.

`S=c1nc2ccccc2c2nc(-c3ccccc3)[nH]n12`: the outcome was inactive.

Turning to `CC(=O)Nc1cccc(/C(C)=N/NC(=O)c2ccc(Cl)cc2Cl)c1`, the outcome was inactive.

Regarding `Cc1ccc(NC(=O)C(=O)NNC(=O)c2cccs2)cc1`, the activation is 337% (active).

In the case of `Cc1ccccc1C(=O)NC1CC(C)(C)NC(C)(C)C1`, the outcome was inactive.

As to `CN(C)c1nc(=Nc2cccc(Cl)c2)ss1`, the activation is 312% (active).

For the molecule `CC1=NN(C(=O)c2csc(C(C)C)c2)C(O)(C(F)(F)F)C1` (stereo not drawn), the activation was 164% (active).

Turning to `COn1c(SCc2ccc(C)cc2C)nc2ccccc2c1=O`, the result was inactive.

With `Cc1cc(C(=O)N/N=C/c2cccs2)no1`, the outcome was inactive.

Take `CSC(=S)N/N=C/c1ccc(Br)cc1`: the activation was 172% (active).

`CC(/C=N/n1c(C2CCCCC2)n[nH]c1=S)=C\c1ccccc1`: the result was inactive.

For the molecule `O=C(Cn1c(C(F)(F)F)nc2ccccc21)N=Nc1c(O)[nH]c2ccc(Br)cc12`, the outcome was inactive.

Turning to `O=C(Nc1ccccc1F)C1C2C=CC3(O2)C1C(=O)N(c1cccnc1)C3C(=O)NC1CCCCC1` (stereo not drawn), the outcome was inactive.

As for `CCCNC(=O)C(=O)N/N=C/c1cccs1`, the outcome was inactive.

As for `Nc1ccccc1OCCOCCOc1ccccc1N`, the result was inactive.

For `Cc1cc(C)cc(C(=O)OCC(=O)NCC(F)(F)F)c1`, the outcome was inactive.

Take `O=c1c2cc(Cl)ccc2nc(-c2ccccc2)n1O`: the activation is 298% (active).

`S=c1[nH]nc(-c2ccc(Cl)cc2Cl)n1-c1ccc(Cl)cc1`: the activation was 154% (active).

With `O=C(CCC1CCN(C(=O)c2cncs2)CC1)Nc1ccccc1`, the activation is 446% (active).

Regarding `NS(=O)(=O)c1ccc(CCNC(=O)COC(=O)c2cc([N+](=O)[O-])ccc2N2CCOCC2)cc1`, the outcome was inactive.

For `Cc1c(/C=N\NC(=O)c2ccc(F)cc2)cnn1C`, the result was inactive.

As to `C=CCn1c(-c2cc(-c3ccc(C)cc3)nc3ccccc23)n[nH]c1=S`, the activation is 138% (active).

As to `O=C(COC(=O)C1C2CC3OC(=O)C1C3C2)Nc1ccc(Cl)cc1` (stereo not drawn), the result was inactive.

For `O=C(c1ccco1)N1CCN=C1SCc1ccc(F)cc1`, the outcome was inactive.

With `Cc1cc(C(=O)N2CCCC(N3CCN(c4cccc(Cl)c4)CC3)C2)n(C)n1` (stereo not drawn), the outcome was inactive.

On to `CC(C)CC(=O)NC(=S)Nc1nc(-c2ccccc2)cs1`, for which the activation is 284% (active).

Turning to `Cc1ccc(-c2nc(N)s[n+]2-c2ccccc2)cc1`, the activation was 187% (active).

`Cc1ccc(C)c(N(CC(=O)NC2CCCC2)C(=O)CCC(=O)Nc2nccs2)c1`: the outcome was inactive.

Regarding `CCOC(=O)Nc1ccc2c(c1)N(CCCN(C)C)c1ccccc1CC2`, the result was inactive.

Take `CC(C)(C)C(=O)NC(=S)NNC(=O)c1ccc(Cl)cc1Cl`: the result was inactive.

For the molecule `O=C(c1ccccc1[N+](=O)[O-])N1CCN(c2ccc(N3CCOCC3)nn2)CC1`, the result was inactive.

In the case of `Fc1ccc(NC(=S)N/N=C/c2ccc(F)c(F)c2)c(F)c1`, the result was inactive.

On to `Oc1c(Br)cc(Br)cc1C=NCc1ccccc1`, for which the activation is 147% (active).

Take `CN(C)c1ccc(C(=O)Nc2nnc(C3=COCCO3)o2)cc1`: the result was inactive.

For the molecule `CCOC(=O)c1ccc(Nc2nc(N3CCOCC3)nc(N3CCOCC3)n2)cc1`, the outcome was inactive.

On to `COc1ccc(N/C=C/C(=O)c2cc(OC)c(OC)c(OC)c2)cc1`, for which the activation was 366% (active).

`Cc1cc(Cl)n2nc(C)c(-c3ccc(Cl)cc3)c2n1`: the activation was 216% (active).

For `O=C1c2ccccc2C2(c3cc(C(F)(F)F)cc(C(F)(F)F)c3)NCCN12` (stereo not drawn), the result was inactive.

The next test deals with Potassium voltage-gated channel subfamily KQT member 1 (Homo sapiens) (UniProt P51787). Kind of test: KCNQ1 potassium channel potentiators, confirmation, FluxOR thallium flux, CHO cells, duplicates (AID 493007).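 For outcome: cells depolarized by a potassium plus thallium sulfate stimulus after compound.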 The settings on record: KCNQ1 cell line, FluxOR thallium flux fluorescence, at 10 µM; hits give high values, % of reference activator effect, buffer zero. Summed up: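 System: KCNQ1-expressing CHO cell line; technique: kinetic thallium influx fluorescence with FluxOR dye, 10 s baseline, 110 s post-stimulus; timing: dye 90 min then compound 20 min, both at room temperature; controls: buffer-only wells as 0% and R-L3 activator as 100%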
Potassium voltage-gated channel subfamily KQT member 1 (Homo sapiens), sequence (P51787 whole entry, looked up): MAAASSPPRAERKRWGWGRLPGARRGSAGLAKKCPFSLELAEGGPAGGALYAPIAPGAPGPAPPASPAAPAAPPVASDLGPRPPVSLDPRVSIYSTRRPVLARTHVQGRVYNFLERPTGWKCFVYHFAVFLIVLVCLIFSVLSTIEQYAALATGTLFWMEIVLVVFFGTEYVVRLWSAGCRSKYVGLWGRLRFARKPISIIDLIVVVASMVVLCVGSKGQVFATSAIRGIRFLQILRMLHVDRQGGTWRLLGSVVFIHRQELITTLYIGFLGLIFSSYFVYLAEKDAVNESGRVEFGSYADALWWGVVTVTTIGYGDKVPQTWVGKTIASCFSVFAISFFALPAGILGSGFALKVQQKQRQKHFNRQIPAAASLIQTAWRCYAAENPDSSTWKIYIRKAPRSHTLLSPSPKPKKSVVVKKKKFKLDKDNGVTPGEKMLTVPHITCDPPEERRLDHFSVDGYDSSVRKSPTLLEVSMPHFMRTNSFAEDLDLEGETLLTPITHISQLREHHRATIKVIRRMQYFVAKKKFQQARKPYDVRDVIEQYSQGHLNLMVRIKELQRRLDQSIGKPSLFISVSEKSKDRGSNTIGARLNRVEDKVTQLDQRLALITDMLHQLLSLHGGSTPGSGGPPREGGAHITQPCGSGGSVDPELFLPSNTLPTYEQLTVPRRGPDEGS
On to `Cc1sc(N/N=C/c2ccco2)nc1-c1ccccc1`, for which the result was inactive.

Turning to `COc1ccc(CN(C)C(=O)c2cccc(NS(=O)(=O)c3ccccc3)c2)cc1F`, the result was inactive.

Regarding `S=c1nc2ccccc2c2nc(-c3ccccc3)[nH]n12`, the outcome was inactive.

Turning to `CC(=O)Nc1cccc(/C(C)=N/NC(=O)c2ccc(Cl)cc2Cl)c1`, the outcome was inactive.

As to `Cc1ccc(NC(=O)C(=O)NNC(=O)c2cccs2)cc1`, the potentiation is 88.5% (active).

For `Cc1ccccc1C(=O)NC1CC(C)(C)NC(C)(C)C1`, the result was inactive.

Regarding `CN(C)c1nc(=Nc2cccc(Cl)c2)ss1`, the potentiation is 119% (active).

For the molecule `CC1=NN(C(=O)c2csc(C(C)C)c2)C(O)(C(F)(F)F)C1` (stereo not drawn), the potentiation was 61.5% (active).

For `COn1c(SCc2ccc(C)cc2C)nc2ccccc2c1=O`, the outcome was inactive.

Regarding `Cc1cc(C(=O)N/N=C/c2cccs2)no1`, the result was inactive.

For `CSC(=S)N/N=C/c1ccc(Br)cc1`, the potentiation is 38% (active).

Consider `CC(/C=N/n1c(C2CCCCC2)n[nH]c1=S)=C\c1ccccc1`, for which the potentiation was 270% (active).

For `O=C(Cn1c(C(F)(F)F)nc2ccccc21)N=Nc1c(O)[nH]c2ccc(Br)cc12`, the result was inactive.

For `O=C(Nc1ccccc1F)C1C2C=CC3(O2)C1C(=O)N(c1cccnc1)C3C(=O)NC1CCCCC1` (stereo not drawn), the result was inactive.

`CCCNC(=O)C(=O)N/N=C/c1cccs1`: the potentiation is 24.5% (active).

In the case of `Nc1ccccc1OCCOCCOc1ccccc1N`, the outcome was inactive.

Turning to `Cc1cc(C)cc(C(=O)OCC(=O)NCC(F)(F)F)c1`, the outcome was inactive.

As for `O=c1c2cc(Cl)ccc2nc(-c2ccccc2)n1O`, the potentiation was 82.5% (active).

Consider `S=c1[nH]nc(-c2ccc(Cl)cc2Cl)n1-c1ccc(Cl)cc1`, for which the potentiation was 43% (active).

For `O=C(CCC1CCN(C(=O)c2cncs2)CC1)Nc1ccccc1`, the potentiation is 164% (active).

`NS(=O)(=O)c1ccc(CCNC(=O)COC(=O)c2cc([N+](=O)[O-])ccc2N2CCOCC2)cc1`: the result was inactive.

Consider `Cc1c(/C=N\NC(=O)c2ccc(F)cc2)cnn1C`, for which the outcome was inactive.

For `C=CCn1c(-c2cc(-c3ccc(C)cc3)nc3ccccc23)n[nH]c1=S`, the potentiation is 108% (active).

As for `O=C(COC(=O)C1C2CC3OC(=O)C1C3C2)Nc1ccc(Cl)cc1` (stereo not drawn), the result was inactive.

For the molecule `O=C(c1ccco1)N1CCN=C1SCc1ccc(F)cc1`, the result was inactive.

As for `Cc1cc(C(=O)N2CCCC(N3CCN(c4cccc(Cl)c4)CC3)C2)n(C)n1` (stereo not drawn), the outcome was inactive.

Consider `CC(C)CC(=O)NC(=S)Nc1nc(-c2ccccc2)cs1`, for which the potentiation was 152% (active).

In the case of `Cc1ccc(-c2nc(N)s[n+]2-c2ccccc2)cc1`, the potentiation was 157% (active).

For `Cc1ccc(C)c(N(CC(=O)NC2CCCC2)C(=O)CCC(=O)Nc2nccs2)c1`, the result was inactive.

Consider `CCOC(=O)Nc1ccc2c(c1)N(CCCN(C)C)c1ccccc1CC2`, for which the outcome was inactive.

For the molecule `CC(C)(C)C(=O)NC(=S)NNC(=O)c1ccc(Cl)cc1Cl`, the potentiation is 52% (active).

As for `O=C(c1ccccc1[N+](=O)[O-])N1CCN(c2ccc(N3CCOCC3)nn2)CC1`, the result was inactive.

Regarding `Fc1ccc(NC(=S)N/N=C/c2ccc(F)c(F)c2)c(F)c1`, the result was inactive.

`Oc1c(Br)cc(Br)cc1C=NCc1ccccc1`: the potentiation was 21.5% (active).

In the case of `CN(C)c1ccc(C(=O)Nc2nnc(C3=COCCO3)o2)cc1`, the outcome was inactive.

As to `CCOC(=O)c1ccc(Nc2nc(N3CCOCC3)nc(N3CCOCC3)n2)cc1`, the outcome was inactive.

As to `COc1ccc(N/C=C/C(=O)c2cc(OC)c(OC)c(OC)c2)cc1`, the potentiation is 188% (active).

For `Cc1cc(Cl)n2nc(C)c(-c3ccc(Cl)cc3)c2n1`, the potentiation is 256% (active).

Take `O=C1c2ccccc2C2(c3cc(C(F)(F)F)cc(C(F)(F)F)c3)NCCN12` (stereo not drawn): the result was inactive.
